In brackets after ≈: the same amount, converted by molar mass. Activity calls are given as the source filed them. No cut-off for these calls is given here.
Assays:
Enterococcus faecium [1] = assay: Antimicrobial activity against glycopeptide-resistant Enterococcus faecium isolate HS08257 harboring MLST sequence type ST341 and pulsotype F expressing vanM gene cluster isolated from urine of patient by Etest
Enterococcus faecium [2] = assay: Antimicrobial activity against glycopeptide-resistant Enterococcus faecium isolate HS0661 harboring MLST sequence type ST78 and pulsotype C expressing vanM gene cluster isolated from exudate of patient by Etest
Enterococcus faecium [3] = assay: Antimicrobial activity against glycopeptide-resistant Enterococcus faecium isolate HS0847 harboring MLST sequence type ST78 and pulsotype E expressing vanM gene cluster isolated from urine of patient by Etest
Enterococcus faecium [4] = assay: Antimicrobial activity against rifampin-, fusidic acid-resistant Enterococcus faecium BM-4105 by Etest; format: functional
Method in brief: (§1)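 MIC by Etest on Mueller-Hinton agar, run per manufacturer's instructions and interpreted by CLSI recommendations. Same method for donor, recipient (BM4105RF, Fusr Rifr) and transconjugants. Transconjugants came from filter mating and were selected on BHI agar with rifampin (100 μg/ml) or fusidic acid (10 μg/ml) plus vancomycin (10 μg/ml).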

Enterococcus faecium [5] = assay: Antimicrobial activity against Enterococcus faecium BM-0661 transconjugant by Etest; format: functional
Method in brief: as §1

Enterococcus faecium [6] = assay: Antimicrobial activity against glycopeptide-resistant Enterococcus faecium isolate HS08369 harboring MLST sequence type ST18 and pulsotype G expressing vanM gene cluster isolated from urine of patient by Etest
Enterococcus faecium [7] = assay: Antimicrobial activity against glycopeptide-resistant Enterococcus faecium isolate HS0649 harboring MLST sequence type ST17 and pulsotype B expressing vanA gene cluster isolated from exudate of patient by Etest
Enterococcus faecium [8] = assay: Antimicrobial activity against glycopeptide-resistant Enterococcus faecium isolate HS05417 harboring MLST sequence type ST17 and pulsotype A expressing vanA gene cluster isolated from urine of patient by Etest
Enterococcus faecium [9] = assay: Antimicrobial activity against glycopeptide-resistant Enterococcus faecium isolate HS07261 harboring MLST sequence type ST78 and pulsotype D expressing vanM gene cluster isolated from urine of patient by Etest
Enterococcus faecium [10] = assay: Antimicrobial activity against glycopeptide-resistant Enterococcus faecium isolate HS0761 harboring MLST sequence type ST78 and pulsotype C expressing vanM gene cluster isolated from urine of patient by Etest
Enterococcus faecium [11] = assay: Antimicrobial activity against glycopeptide-resistant Enterococcus faecium isolate HS06188 harboring MLST sequence type ST78 and pulsotype A expressing vanA gene cluster isolated from urine of patient by Etest
Enterococcus faecium [12] = assay: Antimicrobial activity against glycopeptide-resistant Enterococcus faecium isolate HS05446 harboring MLST sequence type ST17 and pulsotype B expressing vanA gene cluster isolated from urine of patient by Etest
Enterococcus faecalis = assay: Induction of VanM gene cluster in glycopeptide-resistant Enterococcus […] isolate HS0661 harboring MLST sequence type ST78 and pulsotype C expressing vanM gene cluster isolated from exudate of patient assessed as UDP-MurNAc-tetrapeptide-D-lactate at 50 ug/mL by LC-MS method; format: functional, organism-based
Method in brief: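 Efm-HS0661 was grown in BHI broth to OD650 0.4, then exposed to glycopeptide at 50 μg/ml for a further 120 min. Peptidoglycan precursors were extracted and separated on a C18 column at 30 μl/min using a linear gradient over 18 min. Eluent A was 10 mM ammonium acetate, pH 5; eluent B was 2% acetonitrile in the same buffer. Precursors were identified by MS from fragments at m/z 562 and 747.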

| Structure (SMILES) | MIC (Enterococcus faecium [1]) [µg/mL] | MIC (Enterococcus faecium [2]) [µg/mL] | MIC (Enterococcus faecium [3]) [µg/mL] | MIC (Enterococcus faecium [4]) [µg/mL] | MIC (Enterococcus faecium [5]) [µg/mL] | MIC (Enterococcus faecium [6]) [µg/mL] | MIC (Enterococcus faecium [7]) [µg/mL] | MIC (Enterococcus faecium [8]) [µg/mL] | MIC (Enterococcus faecium [9]) [µg/mL] | MIC (Enterococcus faecium [10]) [µg/mL] | MIC (Enterococcus faecium [11]) [µg/mL] | MIC (Enterococcus faecium [12]) [µg/mL] | Activity (Enterococcus faecalis) |
| --- | --- | --- | --- | --- | --- | --- | --- | --- | --- | --- | --- | --- | --- |
| C[C@H]1c2cccc(O)c2C(=O)C2=C(O)[C@]3(O)C(=O)C(C(N)=O)=C(O)[C@@H](N(C)C)[C@@H]3[C@@H](O)[C@@H]21.O [DOXYCYCLINE] | 0.19 | 0.125 | 0.094 | 0.094 | 0.094 | 32 | 6 | 0.19 | 0.19 | 0.125 | 0.125 | 6 |  |
| CC(=O)NC[C@H]1CN(c2ccc(N3CCOCC3)c(F)c2)C(=O)O1 [LINEZOLID] |  | 1.5 (≈ 4.45 µM) |  | 1.5 (≈ 4.45 µM) | 1 (≈ 2.96 µM) |  | 1.5 (≈ 4.45 µM) | 1.5 (≈ 4.45 µM) | 1.5 (≈ 4.45 µM) | 1.5 (≈ 4.45 µM) | 1.5 (≈ 4.45 µM) | 1.5 (≈ 4.45 µM) |  |
| O=C1CN(/N=C/c2ccc([N+](=O)[O-])o2)C(=O)N1 [NITROFURANTOIN] | 196 (≈ 823 µM) | 64 (≈ 269 µM) | 64 (≈ 269 µM) | 16 (≈ 67.2 µM) | 16 (≈ 67.2 µM) | 32 (≈ 134 µM) | > 512 | 128 (≈ 537 µM) | 128 (≈ 537 µM) | 64 (≈ 269 µM) | 128 (≈ 537 µM) | 16 (≈ 67.2 µM) |  |
| CO[C@H]1/C=C/O[C@@]2(C)Oc3c(C)c(O)c4c(O)c(c(/C=N/N5CCN(C)CC5)c(O)c4c3C2=O)NC(=O)/C(C)=C\C=C\[C@H](C)[C@H](O)[C@@H](C)[C@@H](O)[C@@H](C)[C@H](OC(C)=O)[C@@H]1C [RIFAMPIN] | 8 (≈ 9.72 µM) | 4 (≈ 4.86 µM) | > 32 | > 32 | > 32 | 16 (≈ 19.4 µM) | 4 (≈ 4.86 µM) | 0.25 (≈ 0.304 µM) | > 32 | 3 (≈ 3.65 µM) | 0.19 (≈ 0.231 µM) | 4 (≈ 4.86 µM) |  |
| CN[C@H](CC(C)C)C(=O)N[C@H]1C(=O)N[C@@H](CC(N)=O)C(=O)N[C@H]2C(=O)N[C@H]3C(=O)N[C@H](C(=O)N[C@H](C(=O)O)c4cc(O)cc(O)c4-c4cc3ccc4O)[C@H](O)c3ccc(c(Cl)c3)Oc3cc2cc(c3O[C@@H]2O[C@H](CO)[C@@H](O)[C@H](O)[C@H]2O[C@H]2C[C@](C)(N)[C@H](O)[C@H](C)O2)Oc2ccc(cc2Cl)[C@H]1O [VANCOMYCIN] | > 256 | > 256 | > 256 | 0.75 (≈ 0.518 µM) | > 256 | > 256 | > 256 | > 256 | > 256 | > 256 | > 256 | > 256 | Active |

Source: ChEMBL document CHEMBL1687792, “vanM, a new glycopeptide resistance gene cluster found in Enterococcus faecium” (2010)
